{"source": "ChEMBL document CHEMBL1124458", "about": "“Electrophilic derivatives of purines as irreversible inhibitors of A1 adenosine receptors” (J Med Chem, 1989)", "key": {"Adenosine receptor A1 [1]": {"molecular_target": "T1, Adenosine receptor A1 (Rattus norvegicus, UniProt P25099)", "T1 sequence (P25099 whole entry)": "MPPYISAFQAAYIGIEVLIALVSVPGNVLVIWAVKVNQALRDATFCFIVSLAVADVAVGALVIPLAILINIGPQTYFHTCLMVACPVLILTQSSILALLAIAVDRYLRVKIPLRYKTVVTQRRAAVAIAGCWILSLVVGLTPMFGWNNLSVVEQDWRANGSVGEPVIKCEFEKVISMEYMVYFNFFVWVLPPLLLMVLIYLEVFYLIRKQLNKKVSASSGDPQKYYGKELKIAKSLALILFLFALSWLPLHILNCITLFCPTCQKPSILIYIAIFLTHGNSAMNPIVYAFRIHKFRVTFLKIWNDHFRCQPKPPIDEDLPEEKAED", "assay": "Affinity for adenosine A1 receptor using [3H]N6-(phenylisopropyl)adenosine (R)-[3H]-PIA as a radioligand in rat brain.", "format": "tissue-based"}, "[2]": {"molecular_target": "Adenosine receptors; A1 & A2 (Rattus norvegicus) (UniProt P29276+P25099+P30543)", "assay": "Relative affinities for Adenosine A2 and Adenosine A1 receptors", "format": "protein assay"}, "[3]": {"molecular_target": "T2, Adenosine receptor A1 (Rattus norvegicus) (UniProt P25099)", "T2 sequence (whole entry)": "T1 sequence (P25099 whole entry)", "assay": "Inhibition of [125I]-APNEA binding to adenosine A1 receptor of rat brain at 50 nM", "outline": "(§1)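 Adenosine deaminase-treated rat cerebral cortex membranes were exposed to the ligand for 45 min at 37 °C. They were washed three times, held in buffer with 10⁻⁴ M IBMX for 18 h at 25 °C, washed and re-treated with deaminase. Residual sites were measured by 125I-APNEA saturation (0.1–2.5 nM) against untreated membranes carried through the same procedure.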"}, "Adenosine A2 receptor [4]": {"molecular_target": "T3, Adenosine A2 receptor (Rattus norvegicus, UniProt P29276+P30543)", "assay": "Inhibitory affinity for Adenosine A2 receptor using [3H]N-ethyladenosine-5'-uronamide", "format": "protein assay"}, "Adenosine receptor A1 [5]": {"molecular_target": "T1, Adenosine receptor A1", "assay": "Affinity for adenosine A1 receptor using [3H]-N6 -(phenylisopropyl)-adenosine (R)-[3H]-PIA in rat brain.", "format": "tissue-based", "outline": "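Rat cerebral cortex membranes were incubated with 1 nM (R)-[3H]PIA and a range of competitor concentrations. Each point was run in triplicate, in at least three separate experiments.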"}, "[6]": {"molecular_target": "T2, Adenosine receptor A1 (Rattus norvegicus)", "assay": "Percentage inhibition of [125I]-APNEA binding to adenosine A1 receptor from rat brain after 45 min incubation at 50 nM", "outline": "as §1"}, "Adenosine A2 receptor [7]": {"molecular_target": "T3, Adenosine A2 receptor", "assay": "Inhibition of [3H]N-ethyladenosine-5'-uronamide binding to Adenosine A2 receptor of rat striatal membrane"}, "Adenosine receptor A1 [8]": {"molecular_target": "T4, Adenosine receptor A1 (Bos taurus, UniProt P28190)", "T4 sequence (P28190 whole entry)": "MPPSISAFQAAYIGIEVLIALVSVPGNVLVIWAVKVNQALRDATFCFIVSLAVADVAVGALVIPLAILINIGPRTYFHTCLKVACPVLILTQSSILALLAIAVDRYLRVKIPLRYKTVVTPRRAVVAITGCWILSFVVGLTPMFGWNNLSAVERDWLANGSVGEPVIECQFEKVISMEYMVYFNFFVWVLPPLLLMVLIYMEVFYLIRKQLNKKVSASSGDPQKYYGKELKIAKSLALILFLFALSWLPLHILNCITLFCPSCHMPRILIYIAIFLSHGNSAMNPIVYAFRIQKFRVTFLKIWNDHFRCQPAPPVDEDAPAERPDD", "assay": "Affinity for Adenosine A1 receptor using [125I]APNEA in calf brain.", "outline": "(§2)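 Bovine cerebral cortex membranes were pretreated with adenosine deaminase (0.5 unit/mL, 20 min, 37 °C). Membranes (40 µg) were incubated with 125I-APNEA and competitor for 1 h at 37 °C. Separation was by dilution in cold Tris-HCl/MgCl2/EDTA buffer, pH 8.26, with 0.02% Chaps, then glass-filter filtration and gamma counting. Nonspecific binding was defined with 10⁻⁵ M (R)-PIA.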"}, "Adenosine receptor A1 [9]": {"molecular_target": "T4, Adenosine receptor A1", "assay": "Affinity for Adenosine A1 receptor using [N6-[(3-[125I]-iodo-4-aminophenyl)ethyl]adenosine in calf brain", "format": "tissue-based", "outline": "as §2"}, "[10]": {"molecular_target": "T2, Adenosine receptor A1 (Rattus norvegicus)", "assay": "Percentage inhibition of [125I]APNEA binding to adenosine A1 receptor from rat brain after 45 min incubation at 500 nM", "outline": "as §1"}}, "data": [{"smiles": "O=C(CBr)NCCNC(=O)Cc1ccc(NC(=O)Cc2ccc(Nc3ncnc4c3ncn4C3O[C@H](CO)[C@@H](O)[C@H]3O)cc2)cc1", "note": "(some centres undefined)", "values": [{"measurement": "Ki", "setting": "Adenosine receptor A1 [1]", "value": 8.3, "unit": "nM"}, {"measurement": "Ratio", "setting": "[2]", "value": 76}, {"measurement": "inhibition", "setting": "[3]", "value": 38, "unit": "%"}, {"measurement": "Ki", "setting": "Adenosine A2 receptor [4]", "value": 202, "unit": "nM"}]}, {"smiles": "CCCn1c(=O)c2nc(-c3ccc(OCC(=O)NCCN=C(S)Nc4ccc(F)cc4)cc3)[nH]c2n(CCC)c1=O", "values": [{"measurement": "Ki", "setting": "Adenosine receptor A1 [1]", "value": 15.5, "unit": "nM"}]}, {"smiles": "O=C(Cc1ccc(NC(=O)Cc2ccc(Nc3ncnc4c3ncn4C3O[C@H](CO)[C@@H](O)[C@H]3O)cc2)cc1)NCCNC(=S)Nc1ccc(Br)cc1", "note": "(some centres undefined)", "values": [{"measurement": "Ki", "setting": "Adenosine receptor A1 [1]", "value": 1.19, "unit": "nM"}]}, {"smiles": "COc1ccc(NC(=S)NCCNC(=O)Cc2ccc(NC(=O)Cc3ccc(Nc4ncnc5c4ncn5C4O[C@H](CO)[C@@H](O)[C@H]4O)cc3)cc2)cc1", "note": "(some centres undefined)", "values": [{"measurement": "Ki", "setting": "Adenosine receptor A1 [5]", "value": 8.52, "unit": "nM"}]}, {"smiles": "CCCn1c(=O)c2nc(-c3ccc(OCC(=O)NCCNC(=O)c4ccc(CBr)cc4)cc3)[nH]c2n(CCC)c1=O", "values": [{"measurement": "inhibition", "setting": "[3]", "value": 15, "unit": "%"}]}, {"smiles": "CCCn1c(=O)c2nc(-c3ccc(OCC(=O)NCCNC(=O)C/N=C(\\S)Nc4ccc(N=C=S)cc4)cc3)[nH]c2n(CCC)c1=O", "values": [{"measurement": "Ratio", "setting": "[2]", "value": 69}, {"measurement": "inhibition", "setting": "[3]", "value": 50, "unit": "%"}, {"measurement": "Ki", "setting": "Adenosine A2 receptor [4]", "value": 472, "unit": "nM"}]}, {"smiles": "O=C(Cc1ccc(NC(=O)Cc2ccc(Nc3ncnc4c3ncn4C3O[C@H](CO)[C@@H](O)[C@H]3O)cc2)cc1)NCC/N=C(\\S)Nc1c(F)c(F)c(F)c(F)c1F", "note": "(some centres undefined)", "values": [{"measurement": "Ki", "setting": "Adenosine receptor A1 [5]", "value": 1.64, "unit": "nM"}]}, {"smiles": "CCCn1c(=O)c2nc(-c3ccc(OCC(=O)NCCNS(=O)(=O)c4cccc(S(=O)(=O)Cl)c4)cc3)[nH]c2n(CCC)c1=O", "values": [{"measurement": "Ratio", "setting": "[2]", "value": 42}, {"measurement": "inhibition", "setting": "[6]", "value": 23, "unit": "%"}, {"measurement": "Ki", "setting": "Adenosine A2 receptor [7]", "value": 105, "unit": "nM"}]}, {"smiles": "CCCn1c(=O)c2nc(-c3ccc(OCC(=O)ON4C(=O)CCC4=O)cc3)[nH]c2n(CCC)c1=O", "values": [{"measurement": "inhibition", "setting": "[3]", "value": 10, "unit": "%"}]}, {"smiles": "CCCn1c(=O)c2[nH]c(-c3ccc(OCC(=O)NCCNC(=O)c4ccc(CBr)cc4)cc3)nc2n(CCC)c1=O", "values": [{"measurement": "Ki", "setting": "Adenosine receptor A1 [8]", "value": 10.1, "unit": "nM"}]}, {"smiles": "O=C(Cc1ccc(NC(=O)Cc2ccc(Nc3ncnc4c3ncn4C3O[C@H](CO)[C@@H](O)[C@H]3O)cc2)cc1)NCC/N=C(\\S)Nc1ccc(F)cc1", "note": "(some centres undefined)", "values": [{"measurement": "Ki", "setting": "Adenosine receptor A1 [1]", "value": 8.71, "unit": "nM"}]}, {"smiles": "CCCn1c(=O)c2[nH]c(-c3ccc(OCC(=O)NCCNC(=O)CNC(=O)CCCN4C(=O)C=CC4=O)cc3)nc2n(CCC)c1=O", "values": [{"measurement": "Ki", "setting": "Adenosine receptor A1 [5]", "value": 23.2, "unit": "nM"}]}, {"smiles": "CCCn1c(=O)c2[nH]c(-c3ccc(OCC(=O)NCCN)cc3)nc2n(CCC)c1=O", "note": "[XANTHINE AMINE CONGENER]", "values": [{"measurement": "Ki", "setting": "Adenosine receptor A1 [9]", "value": 0.3, "unit": "nM"}]}, {"smiles": "O=C(Cc1ccc(Nc2ncnc3c2ncn3C2O[C@H](CO)[C@@H](O)[C@H]2O)cc1)Nc1ccc(CC(=O)ON2C(=O)CCC2=O)cc1", "note": "(some centres undefined)", "values": [{"measurement": "Ki", "setting": "Adenosine receptor A1 [1]", "value": 9.6, "unit": "nM"}, {"measurement": "inhibition", "setting": "[3]", "value": 44, "unit": "%"}]}, {"smiles": "CCCn1c(=O)c2nc(-c3ccc(OCC(=O)NCCNC(=O)CCCN4C(=O)C=CC4=O)cc3)[nH]c2n(CCC)c1=O", "values": [{"measurement": "Ki", "setting": "Adenosine receptor A1 [1]", "value": 37.8, "unit": "nM"}, {"measurement": "inhibition", "setting": "[3]", "value": 15, "unit": "%"}]}, {"smiles": "O=C(Cc1ccc(NC(=O)Cc2ccc(Nc3ncnc4c3ncn4C3O[C@H](CO)[C@@H](O)[C@H]3O)cc2)cc1)NCCNC(=S)Nc1cccc(N=C=S)c1", "note": "(some centres undefined)", "values": [{"measurement": "Ki", "setting": "Adenosine receptor A1 [1]", "value": 0.867, "unit": "nM"}]}, {"smiles": "CCCn1c(=O)c2nc(-c3ccc(OCC(=O)NCCNC(=O)CCC(=O)ON4C(=O)CCC4=O)cc3)[nH]c2n(CCC)c1=O", "values": [{"measurement": "inhibition", "setting": "[10]", "value": 0, "unit": "%"}]}, {"smiles": "Cc1ccc(NC(=S)NCCNC(=O)Cc2ccc(NC(=O)Cc3ccc(Nc4ncnc5c4ncn5C4O[C@H](CO)[C@@H](O)[C@H]4O)cc3)cc2)cc1", "note": "(some centres undefined)", "values": [{"measurement": "Ki", "setting": "Adenosine receptor A1 [1]", "value": 3.72, "unit": "nM"}]}, {"smiles": "O=C(Cc1ccc(NC(=O)Cc2ccc(Nc3ncnc4c3ncn4C3O[C@H](CO)[C@@H](O)[C@H]3O)cc2)cc1)NCC/N=C(\\S)Nc1ccc([N+](=O)[O-])cc1", "note": "(some centres undefined)", "values": [{"measurement": "Ki", "setting": "Adenosine receptor A1 [1]", "value": 1.97, "unit": "nM"}]}, {"smiles": "O=C(Cc1ccc(NC(=O)Cc2ccc(Nc3ncnc4c3ncn4C3O[C@H](CO)[C@@H](O)[C@H]3O)cc2)cc1)NCCNC(=S)Nc1ccccc1F", "note": "(some centres undefined)", "values": [{"measurement": "Ki", "setting": "Adenosine receptor A1 [1]", "value": 6.75, "unit": "nM"}]}]}
